According to ChEMBL document CHEMBL4732237, “Discovery of 4-alkoxy-2-aryl-6,7-dimethoxyquinolines as a new class of topoisomerase I inhibitors endowed with potent in vitro anticancer activity” (2021):

test system: SK-MEL-5; test: Growth inhibition of human SK-MEL-5 cells at 10 uM incubated for 48 hrs by sulforhodamine B assay relative to control; assay type: functional; settings: read-out: GI
Summary of the method: (§1)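 NCI one-dose screen. Cells grown in RPMI 1640 with 5% FBS and 2 mM L-glutamine, plated and incubated 24 h at 37 °C, 5% CO2. DMSO-dissolved drug added, then 48 h further incubation. Adherent cells fixed with cold TCA, suspension cells fixed after settling. Stained with 0.4% SRB, absorbance read at 515 nm. Reported as percent growth relative to no-drug control and time-zero cell number.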

SMILES	inhibition of growth at 10 µM [%]
COc1cc2nc(-c3ccc(Cl)cc3)cc(OCCCN3CCC(O)CC3)c2cc1OC	62

test system: UACC-62; test: Growth inhibition of human UACC-62 cells at 10 uM incubated for 48 hrs by sulforhodamine B assay relative to control; assay type: functional; settings: read-out: GI
Summary of the method: (§2)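 NCI one-dose screen across a 59-line panel. Cells were grown in RPMI 1640 with 5% FBS and 2 mM L-glutamine, plated and pre-incubated 24 h, then exposed to drug for 48 h at 37 °C, 5% CO2. Adherent cells were fixed with cold TCA (10% final), stained with 0.4% SRB in 1% acetic acid and read at 515 nm. Result is percent growth relative to no-drug control and time-zero cell count.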

SMILES	inhibition of growth at 10 µM [%]
COc1cc2nc(-c3ccc(Cl)cc3)cc(OCCCN3CCC(O)CC3)c2cc1OC	62

test system: SK-MEL-2; test: Growth inhibition of human SK-MEL-2 cells at 10 uM incubated for 48 hrs by sulforhodamine B assay relative to control; assay type: functional; settings: read-out: GI; summary of the method: as §1

SMILES	inhibition of growth at 10 µM [%]
COc1cc2nc(-c3ccc(Cl)cc3)cc(OCCCN3CCC(O)CC3)c2cc1OC	62

test system: SN12C; test: Growth inhibition of human SN12C cells at 10 uM incubated for 48 hrs by sulforhodamine B assay relative to control; assay type: functional; settings: read-out: GI; summary of the method: as §1

SMILES	inhibition of growth at 10 µM [%]
COc1cc2nc(-c3ccc(Cl)cc3)cc(OCCCN3CCC(O)CC3)c2cc1OC	62

test system: KM12; test: Growth inhibition of human KM12 cells at 10 uM incubated for 48 hrs by sulforhodamine B assay relative to control; assay type: functional; settings: read-out: GI
Summary of the method: (§3)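 NCI-60 single-dose screen. Cells were grown in RPMI 1640 with 5% FBS and 2 mM L-glutamine and plated 24 h before drug addition. Compound was added at one concentration in DMSO-derived medium and incubated for 48 h at 37 °C in 5% CO2. Read-out was SRB protein stain at 515 nm. Result is percent growth versus the no-drug control and the time-zero cell count; values below 0 indicate lethality.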

SMILES	inhibition of growth at 10 µM [%]
COc1cc2nc(-c3ccc(Cl)cc3)cc(OCCCN3CCC(O)CC3)c2cc1OC	62

test system: T47D; test: Growth inhibition of human T47D cells at 10 uM incubated for 48 hrs by sulforhodamine B assay relative to control; assay type: functional; settings: read-out: GI; summary of the method: as §2

SMILES	inhibition of growth at 10 µM [%]
COc1cc2nc(-c3ccc(Cl)cc3)cc(OCCCN3CCC(O)CC3)c2cc1OC	62

test system: UACC-257; test: Growth inhibition of human UACC-257 cells at 10 uM incubated for 48 hrs by sulforhodamine B assay relative to control; assay type: functional; settings: read-out: GI; summary of the method: as §2

SMILES	inhibition of growth at 10 µM [%]
COc1cc2nc(-c3ccc(Cl)cc3)cc(OCCCN3CCC(O)CC3)c2cc1OC	62

test system: HL-60(TB); test: Growth inhibition of human HL-60(TB) cells at 10 uM incubated for 48 hrs by sulforhodamine B assay relative to control; assay type: functional; settings: read-out: GI
Summary of the method: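 NCI-60 one-dose screen: same culture, 48 h drug exposure and SRB read-out. Reported as percent growth relative to no-drug control and to time-zero cell number; 0–100 means growth inhibition, below 0 means lethality.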

SMILES	inhibition of growth at 10 µM [%]
COc1cc2nc(-c3ccc(Cl)cc3)cc(OCCCN3CCC(O)CC3)c2cc1OC	62

test system: NCI-H460; test: Growth inhibition of human NCI-H460 cells at 10 uM incubated for 48 hrs by sulforhodamine B assay relative to control; assay type: functional; settings: read-out: GI; summary of the method: as §1

SMILES	inhibition of growth at 10 µM [%]
COc1cc2nc(-c3ccc(Cl)cc3)cc(OCCCN3CCC(O)CC3)c2cc1OC	62

test system: NCI-H23; test: Growth inhibition of human NCI-H23 cells at 10 uM incubated for 48 hrs by sulforhodamine B assay relative to control; assay type: functional; settings: read-out: GI; summary of the method: as §1

SMILES	inhibition of growth at 10 µM [%]
COc1cc2nc(-c3ccc(Cl)cc3)cc(OCCCN3CCC(O)CC3)c2cc1OC	62

test system: MDA-MB-435; test: Growth inhibition of human MDA-MB-435 cells at 10 uM incubated for 48 hrs by sulforhodamine B assay relative to control; assay type: functional; settings: read-out: GI; summary of the method: as §3

SMILES	inhibition of growth at 10 µM [%]
COc1cc2nc(-c3ccc(Cl)cc3)cc(OCCCN3CCC(O)CC3)c2cc1OC	62

test system: SF-539; test: Growth inhibition of human SF-539 cells at 10 uM incubated for 48 hrs by sulforhodamine B assay relative to control; assay type: functional; settings: read-out: GI; summary of the method: as §1

SMILES	inhibition of growth at 10 µM [%]
COc1cc2nc(-c3ccc(Cl)cc3)cc(OCCCN3CCC(O)CC3)c2cc1OC	62

test system: NCI-H522; test: Growth inhibition of human NCI-H522 cells at 10 uM incubated for 48 hrs by sulforhodamine B assay relative to control; assay type: functional; settings: read-out: GI; summary of the method: as §1

SMILES	inhibition of growth at 10 µM [%]
COc1cc2nc(-c3ccc(Cl)cc3)cc(OCCCN3CCC(O)CC3)c2cc1OC	62

test system: OVCAR-3; test: Growth inhibition of human OVCAR-3 cells at 10 uM incubated for 48 hrs by sulforhodamine B assay relative to control; assay type: functional; settings: read-out: GI; summary of the method: as §1

SMILES	inhibition of growth at 10 µM [%]
COc1cc2nc(-c3ccc(Cl)cc3)cc(OCCCN3CCC(O)CC3)c2cc1OC	62

test system: NCI-H322M; test: Growth inhibition of human NCI-H322M cells at 10 uM incubated for 48 hrs by sulforhodamine B assay relative to control; assay type: functional; settings: read-out: GI; summary of the method: as §1

SMILES	inhibition of growth at 10 µM [%]
COc1cc2nc(-c3ccc(Cl)cc3)cc(OCCCN3CCC(O)CC3)c2cc1OC	62

test system: LOX IMVI; test: Growth inhibition of human LOX IMVI cells at 10 uM incubated for 48 hrs by sulforhodamine B assay relative to control; assay type: functional; settings: read-out: GI; summary of the method: as §3

SMILES	inhibition of growth at 10 µM [%]
COc1cc2nc(-c3ccc(Cl)cc3)cc(OCCCN3CCC(O)CC3)c2cc1OC	62

test system: SNB-75; test: Growth inhibition of human SNB-75 cells at 10 uM incubated for 48 hrs by sulforhodamine B assay relative to control; assay type: functional; settings: read-out: GI; summary of the method: as §1

SMILES	inhibition of growth at 10 µM [%]
COc1cc2nc(-c3ccc(Cl)cc3)cc(OCCCN3CCC(O)CC3)c2cc1OC	62

test system: OVCAR-4; test: Growth inhibition of human OVCAR-4 cells at 10 uM incubated for 48 hrs by sulforhodamine B assay relative to control; assay type: functional; settings: read-out: GI; summary of the method: as §1

SMILES	inhibition of growth at 10 µM [%]
COc1cc2nc(-c3ccc(Cl)cc3)cc(OCCCN3CCC(O)CC3)c2cc1OC	62
